Converted amounts (≈) assume the structure as drawn. The source made the active and inactive calls. The calls are words filed in the database; no cut-off is given here. Where a SMILES comes first, the peptide text is derived from it. [ ]: non-standard residue; d: D form. The star is where a group is joined. Palmitoyl = CCCCCCCCCCCCCCCC(=O)*; βAla = NCCC(=O)O
Experiments:
[1] = test system: Influenza A virus; assay: Antiviral activity against influenza A virus assessed as inhibition of viral replicon activity up to 100 uM incubated for 30 hrs by firefly luciferase reporter gene assay; assay type: functional, organism-based
Procedure, shortened: (§1)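 HEK293T cells (2.5 × 10^4/well) transfected with plasmids for NP, PB1, PB2, PA plus p0LN-S-Luc firefly and pRL-SV40 Renilla reporters; serially diluted compound added 6 h post-transfection, luciferase read after 30 h by Dual-Glo. Activity = firefly/Renilla ratio; % inhibition normalized to positive and negative controls, curve-fitted; three independent measurements.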

[2] = test system: Middle East respiratory syndrome-related coronavirus; assay: Antiviral activity against MERS-CoV pseudovirus infected in human HuH7 cells treated with 30 mins pre-treated pseudovirus/compopund mixture and measured after 48 hrs by luciferase reporter assay; assay type: functional, organism-based
Procedure, shortened: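 Serially diluted peptide premixed with MERS-CoV pseudovirus 30 min at 37 °C, then added to Huh-7 cells; medium replaced at 12 h postinfection and cells cultured a further 48 h at 37 °C before luciferase read-out.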

[3] = biological target: Hemagglutinin (Influenza A virus (A/Puerto Rico/8/1934(H1N1))) (UniProt P03452); assay: Inhibition of Influenza A virus (A/Puerto Rico/8/1934(H1N1)) Hemagglutinin 1-induced aggregation of chicken erythrocytes at 0.05 to 100 uM
[4] = test system: Influenza A virus; assay: Binding affinity to influenza A virus hemagglutinin 2 synthetic peptide N66 at pH 5 by sedimentation velocity analysis
Procedure, shortened: (§2)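 Complexes at 150 μM final: with HR1P 30 min at 25 °C in 10 mM phosphate pH 7.4; with N66 30 min at 30 °C in sodium acetate/phosphate/NaCl pH 5.0. Sedimentation velocity at 280 nm, 3000 then 60000 rpm, 25 °C; c(s) distribution and molecular weight derived.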

[5] = test system: Influenza A virus; assay: Binding affinity to influenza A virus hemagglutinin 2 synthetic peptide N66 at 75 uM incubated for 30 mins by Coomassie blue R250 staining based native polyacrylamide gel electrophoresis method
Procedure, shortened: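 Equimolar mix with N66 (150 μM each) in sodium acetate/phosphate/NaCl pH 5.0, 30 min at 30 °C; neutralized with 200 mM Tris pH 8.5, diluted 1:1 in Tris-glycine sample buffer, run on 15% Tris-glycine gel, running buffer pH 8.8 (90 V then 150 V, 2.5 h); Coomassie R250 stain.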

[6] = Inhibition of MERS-CoV spike protein-mediated cell-cell fusion in 293T/MERS/EGPF cells assessed as reduction in cell fusion incubated for 4 hrs by inverted fluorescence microscopy; assay type: cell-based, Middle East respiratory syndrome-related coronavirus
Procedure, shortened: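 Huh-7 cells expressing DPP4 plated 5 × 10^4/well, 5 h at 37 °C; serially diluted peptide added, then 293T cells carrying MERS-CoV S and EGFP (or EGFP-only control cells), 1 × 10^4/well. After 4 h coculture at 37 °C, fused and unfused effector cells counted by fluorescence microscopy.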

[7] = Half life in Sprague-Dawley rat at 5 mg/kg, iv administered as single dose by LC-MS/MS analysis; assay type: ADME, organism-based; conditions: in vivo
[8] = Solubility in pure water at 2 mg by HPLC-UV method; assay type: physicochemical
[9] = test system: Middle East respiratory syndrome-related coronavirus; assay: Binding affinity to MERS-CoV spike protein synthetic peptide HR1P at pH 7.4 by sedimentation velocity analysis; procedure, shortened: as §2
[10] = Cytotoxicity in human TZM-bl cells; assay type: cell-based
[11] = test system: Influenza A virus; assay: Binding affinity to influenza A virus hemagglutinin 2 synthetic peptide N66 assessed as melting temperature at 10 uM at pH 5 by CD spectroscopy
Procedure, shortened: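 Thermal unfolding by CD at 222 nm, 10–90 °C at 2 °C/min. Samples held 10 μM peptide: for HR1P in 10 mM phosphate pH 7.4; for N66 in 10 mM sodium acetate with 10 mM sodium phosphate and 150 mM NaCl, pH 5.0.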

[12] = Cmax in Sprague-Dawley rat at 5 mg/kg, iv administered as single dose by LC-MS/MS analysis; assay type: ADME, organism-based; parameters: dose 5 mg/kg, route intravenous; conditions: in vivo
[13] = test system: Influenza A virus; assay: Inhibition of influenza A virus infected in MDCK cells assessed as inhibition of viral load treated with compound at 8 to 10 hrs post-infection by RT-qPCR method based time of addition assay; assay type: functional, organism-based
Procedure, shortened: (§3)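 MDCK cells (2.0 × 10^5/well) washed with PBS, virus adsorbed (MOI 0.05) 60 min at 4 °C, washed, then compound present only during 0–10, 0–2, 2–5, 5–8 or 8–10 h postinfection; cultured in fresh medium to 10 h, total RNA extracted, viral load by absolute one-step RT-qPCR; triplicate, versus PBS control.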

[14] = test system: Influenza A virus; assay: Inhibition of influenza A virus infected in MDCK cells assessed as inhibition of viral load treated with compound at 0 to 10 hrs post-infection by RT-qPCR method based time of addition assay; assay type: functional; procedure, shortened: as §3
[15] = test system: Influenza A virus; assay: Inhibition of influenza A virus infected in MDCK cells assessed as inhibition of viral load treated with compound at 2 to 5 hrs post-infection by RT-qPCR method based time of addition assay; assay type: functional, organism-based; procedure, shortened: as §3
[16] = biological target: Hemagglutinin (Influenza A virus (A/Puerto Rico/8/1934(H1N1))) (UniProt P03452); assay: Inhibition of Influenza A virus (A/Puerto Rico/8/1934(H1N1)) Hemagglutinin 2-mediated hemolysis of chicken erythrocytes at acidic pH conditions
[17] = AUC (0 to t) in Sprague-Dawley rat at 5 mg/kg, iv administered as single dose by LC-MS/MS analysis; assay type: ADME, organism-based; conditions: in vivo
[18] = test system: Influenza A virus; assay: Inhibition of influenza A virus infected in MDCK cells assessed as inhibition of viral load treated with compound at 5 to 8 hrs post-infection by RT-qPCR method based time of addition assay; assay type: functional, organism-based; procedure, shortened: as §3
[19] = test system: Middle East respiratory syndrome-related coronavirus; assay: Binding affinity to MERS-CoV spike protein synthetic peptide HR1P assessed as changes in alpha-helical structures at 10 uM at pH 7.4 by CD spectroscopy
Procedure, shortened: (§4)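 Peptides at 10 μM final. HR1P incubated with test peptide 30 min at 25 °C in 10 mM phosphate, pH 7.4; N66 30 min at 30 °C in 10 mM sodium acetate/10 mM sodium phosphate/150 mM NaCl, pH 5.0; measured at 25 °C. Mean residue ellipticity; helicity from −33000 deg cm2 dmol−1 = 100%.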

[20] = Cytotoxicity in MDCK cells assessed as reduction in cell viability incubated for 72 hrs by cell-titer-Glo cell viability assay; assay type: cell-based, Canis lupus familiaris; conditions: dog
[21] = test system: Rattus norvegicus; assay: Clearance in Sprague-Dawley rat at 5 mg/kg, iv administered as single dose by LC-MS/MS analysis; assay type: ADME, organism-based; conditions: in vivo
[22] = test system: Influenza A virus; assay: Binding affinity to influenza A virus hemagglutinin 2 synthetic peptide N66 assessed as changes in alpha-helical structures at 10 uM at pH 5 by CD spectroscopy; procedure, shortened: as §4
[23] = test system: Influenza A virus; assay: Antiviral activity against influenza A virus Hong Kong/8/1968(H3N2) infected in HEK293T cells assessed as inhibition of viral replicon activity incubated for 30 hrs by dual-Glo luciferase assay; assay type: functional, organism-based; conditions: HEK-293T; procedure, shortened: as §1
[24] = test system: Influenza B virus; assay: Antiviral activity against Influenza B virus (B/Lee/40); assay type: functional, organism-based; conditions: B/Lee/1940
[25] = test system: Influenza A virus; conditions: A/Puerto Rico/8/1934(H1N1), 0.1 to 1000 uM

Sequence of Hemagglutinin (Influenza A virus (A/Puerto Rico/8/1934(H1N1))) (P03452 whole entry): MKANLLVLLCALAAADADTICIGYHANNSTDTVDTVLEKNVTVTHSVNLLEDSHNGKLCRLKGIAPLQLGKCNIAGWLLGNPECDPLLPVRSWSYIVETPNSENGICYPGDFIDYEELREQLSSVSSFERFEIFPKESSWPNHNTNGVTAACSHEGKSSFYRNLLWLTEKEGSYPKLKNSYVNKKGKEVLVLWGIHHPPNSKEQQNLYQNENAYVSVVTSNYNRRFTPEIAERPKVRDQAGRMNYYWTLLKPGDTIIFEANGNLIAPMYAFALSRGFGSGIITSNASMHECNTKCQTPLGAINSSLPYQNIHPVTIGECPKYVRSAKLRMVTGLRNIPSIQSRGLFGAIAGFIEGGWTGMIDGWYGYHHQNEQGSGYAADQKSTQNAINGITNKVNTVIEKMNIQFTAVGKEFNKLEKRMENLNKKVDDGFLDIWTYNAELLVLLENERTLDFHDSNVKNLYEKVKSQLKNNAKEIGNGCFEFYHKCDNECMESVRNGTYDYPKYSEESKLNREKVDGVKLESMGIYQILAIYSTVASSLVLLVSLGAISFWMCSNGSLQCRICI

CCCCCCCCCCCCCCCC(=O)NCCCC[C@H](NC(=O)CCNC(=O)[C@H](CCCCN)NC(=O)[C@H](CCCCN)NC(=O)[C@H](CCC(N)=O)NC(=O)[C@@H](NC(=O)[C@H](CCC(=O)O)NC(=O)[C@H](CCC(=O)O)NC(=O)[C@@H](NC(=O)[C@H](CCCCN)NC(=O)[C@H](CCCCN)NC(=O)[C@H](CCC(N)=O)NC(=O)[C@@H](NC(=O)[C@H](CCC(=O)O)NC(=O)[C@H](CCC(=O)O)NC(=O)[C@@H](NC(=O)[C@H](CCCCN)NC(=O)[C@H](CCCCN)NC(=O)[C@H](CCC(N)=O)NC(=O)[C@@H](NC(=O)[C@H](CCC(=O)O)NC(=O)[C@H](CCC(=O)O)NC(=O)[C@@H](NC(=O)[C@H](CCCCN)NC(=O)[C@H](CCCCN)NC(=O)[C@H](CCC(N)=O)NC(=O)[C@@H](NC(=O)[C@H](CCC(=O)O)NC(=O)[C@H](CCC(=O)O)NC(=O)[C@@H](NC(=O)[C@H](CCCCN)NC(=O)[C@H](CCCCN)NC(=O)[C@H](CCC(N)=O)NC(=O)[C@@H](NC(=O)[C@H](CCC(=O)O)NC(=O)[C@H](CCC(=O)O)NC(=O)[C@@H](NC(C)=O)[C@@H](C)CC)[C@@H](C)CC)[C@@H](C)CC)[C@@H](C)CC)[C@@H](C)CC)[C@@H](C)CC)[C@@H](C)CC)[C@@H](C)CC)[C@@H](C)CC)[C@@H](C)CC)C(N)=O (Ac-IEEIQKKIEEIQKKIEEIQKKIEEIQKKIEEIQKK[βAla]K(Palmitoyl)-NH2)
inhibition [1]: inactive | Activity [2]: Active | inhibition [3]: inactive | Activity [4]: Active | Activity [5]: Active | EC50 [6]: 110 nM | half-life [7]: 6.6 h | solubility [8]: 8870 µg/mL (≈ 1830 µM) | Activity [9]: Active | CC50 [10]: > 100000 nM | Tm [11]: 83.1 °C | Cmax [12]: 97.6 µg/mL | inhibition [13]: inactive | inhibition (INH) [14]: 60% | inhibition [15]: inactive | inhibition [16]: Active | AUC(0-t) [17]: 235 µg·h/mL | inhibition [18]: inactive | Activity [19]: Active | CC50 at 72 h [20]: > 100000 nM | CL [21]: 0.345 mL/min/kg | Activity [22]: Active | EC50 [23]: 700 nM | EC50 [24]: 1870 nM | inhibition [25]: inactive
